Substitutions are numbered along the chain they refer to. Like-named read-outs stand apart in the source and are kept apart here.
Tests used:
[1] = target: T1, GK-WT (recombinant wild type human β-cell glucokinase) (Homo sapiens, UniProt P35557); experiment: D-glucose binding to GK-WT by tryptophan fluorescence titration
T1 sequence (P35557 1-465): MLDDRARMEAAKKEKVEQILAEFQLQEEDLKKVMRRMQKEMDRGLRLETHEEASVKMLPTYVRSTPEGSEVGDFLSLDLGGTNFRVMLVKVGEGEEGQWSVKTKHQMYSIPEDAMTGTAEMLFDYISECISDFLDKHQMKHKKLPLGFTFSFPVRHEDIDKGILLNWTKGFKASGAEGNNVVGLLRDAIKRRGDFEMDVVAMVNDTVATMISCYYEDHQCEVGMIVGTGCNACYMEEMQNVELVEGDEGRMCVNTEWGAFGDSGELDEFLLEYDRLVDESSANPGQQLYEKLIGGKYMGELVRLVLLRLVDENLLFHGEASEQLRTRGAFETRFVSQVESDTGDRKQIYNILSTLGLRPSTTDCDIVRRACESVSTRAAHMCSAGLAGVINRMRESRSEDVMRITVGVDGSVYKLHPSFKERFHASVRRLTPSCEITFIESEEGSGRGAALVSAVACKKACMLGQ
In short: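 Recombinant human wild-type β-cell glucokinase was titrated with D-glucose in K-phosphate buffer, pH 7.2, with or without cosolvent, and read by Trp fluorescence at 20 °C (excitation 295 nm, emission 300–500 nm). Fluorescence was fitted to F = F0 + (Fsat − F0)[glucose]/([glucose] + Kd) to give Kd and F/F0, the intensity at glucose saturation over the intensity without glucose.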

GK-W167 (W99R/W257F) = target: T2, GK-W167 (W99R/W257F) (Homo sapiens, UniProt P35557, W257F/W99R); experiment: Change of tryptophan fluorescence yield of GK-W167 on adding glucose or glycerol; format: binding
T2 sequence (P35557 1-465 W99R/W257F): T1 sequence (P35557 1-465) with W99R, W257F
In short: (§1)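 Recombinant human β-cell glucokinase single-Trp variant, made as a GST fusion in E. coli, cleaved with factor Xa, and repurified. Buffer was 20 mM K phosphate, 50 mM KCl, 1 mM EDTA, 1 mM DTT, pH 7.2, with or without 100 mM D-glucose or 95% glycerol (v/v). Excitation 295 nm, emission 300–500 nm, 20 °C. Quantum yield was measured against NATA (φ 0.14) in water at A < 0.05, with refractive-index correction. The ratio is with/without additive.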

GK-WT = experiment: Change of tryptophan fluorescence yield of GK-WT on adding glucose or glycerol; format: binding, human
[2] = target: T3, GK-W65 (W99R/W167F/W257F/T65W) (Homo sapiens, UniProt P35557, T65W/W167F/W257F/W99R); experiment: Change of tryptophan fluorescence yield of GK-W65 on adding glucose or glycerol; format: binding; settings: GK-W65, 95% glycerol/buffer (v/v)
T3 sequence (P35557 1-465 T65W/W99R/W167F/W257F): T1 sequence (P35557 1-465) with T65W, W99R, W167F, W257F
In short: as §1

GK-W257 (W99R/W167F) = target: T4, GK-W257 (W99R/W167F) (Homo sapiens, UniProt P35557, W167F/W99R); experiment: Change of tryptophan fluorescence yield of GK-W257 on adding glucose or glycerol; format: binding; settings: GK-W257, 95% glycerol/buffer (v/v)
T4 sequence (P35557 1-465 W99R/W167F): T1 sequence (P35557 1-465) with W99R, W167F
In short: as §1

GK-W99 (W167F/W257F) = target: T5, GK-W99 (W167F/W257F) (Homo sapiens, UniProt P35557, W167F/W257F); experiment: Change of tryptophan fluorescence yield of GK-W99 on adding glucose or glycerol; format: binding; settings: GK-W99, 95% glycerol/buffer (v/v)
T5 sequence (P35557 1-465 W167F/W257F): T1 sequence (P35557 1-465) with W167F, W257F
In short: as §1

Structure (SMILES) | F/F0 upon D-glucose binding ([1]; 1 M sucrose) | F/F0 upon D-glucose binding ([1]; 1 M trehalose) | F/F0 upon D-glucose binding ([1]; 2 M L-glucose) | F/F0 upon D-glucose binding ([1]; 20% glycerol) | Kd ([1]; D-glucose binding KD, 1 M sucrose) | Kd ([1]; D-glucose binding KD, 1 M trehalose) | Kd ([1]; D-glucose binding KD, 2 M L-glucose) | Kd ([1]; read-out: D-glucose binding KD, PO4 buffer pH 7.2, 20 °C) | (Φf)/Φ0 observed, fluorescence quantum yield with/without (times) (GK-W167 (W99R/W257F); GK-W167, 100 mM D-glucose in buffer, listed as Glucose) | (Φf)/Φ0 observed, fluorescence quantum yield with/without (times) (GK-W167 (W99R/W257F); GK-W167, 100 mM D-glucose in buffer, listed as glucose) | (Φf)/Φ0 observed, fluorescence quantum yield with/without (times) (GK-WT; 100 mM D-glucose in buffer, listed as Glucose) | (Φf)/Φ0 observed, fluorescence quantum yield with/without (times) (GK-WT; 100 mM D-glucose in buffer, listed as glucose) | (Φf)/Φ0 observed, fluorescence quantum yield with/without (times) [2] | (Φf)/Φ0 observed, fluorescence quantum yield with/without (times) (GK-W167 (W99R/W257F); GK-W167, 95% glycerol/buffer (v/v)) | (Φf)/Φ0 observed, fluorescence quantum yield with/without (times) (GK-WT; 95% glycerol/buffer (v/v)) | (Φf)/Φ0 observed, fluorescence quantum yield with/without (times) (GK-W257 (W99R/W167F)) | (Φf)/Φ0 observed, fluorescence quantum yield with/without (times) (GK-W99 (W167F/W257F)) | (Φf)/Φ0 observed, fluorescence quantum yield with/without (times) (GK-W99 (W167F/W257F); listed as Glycerol)
OC[C@H]1OC(O)[C@H](O)[C@@H](O)[C@@H]1O (stereo partly drawn) [D-glucose] | 1.74 | 1.71 | 1.63 | 1.74 | 3.57 mM | 1.75 mM | 1.12 mM | 7.39 mM | 1.8 | about 1.8 | 2.0 | ~2 |  |  |  |  |  | 
OCC(O)CO [glycerol] |  |  |  |  |  |  |  |  |  |  |  |  | 1.1 | ~2.3 | 2.6 | 1.3 | over 4.6 | 4.6
